Test results published in ChEMBL document CHEMBL5316310, “Discovery of MK-8189, a Highly Potent and Selective PDE10A Inhibitor for the Treatment of Schizophrenia” (J Med Chem, 2023).
The source made the active and inactive calls. No cut-off for these calls is given here.

Legend:
[1] = Selectivity ratio of Ki for N-terminal GST-tagged and C-terminal His-tagged human recombinant PDE7A (122 to 456 residues) expressed in baculovirus-infected Sf9 cells to Ki for human PDE10A2 transfected in human AD293 cells cytosolic fraction
[2] = target: Somatostatin receptor type 2 (Homo sapiens, UniProt P30874); assay: Displacement of [125I]somatostatin from human full-length recombinant SSTR2 expressed in CHO-K1 cells by radioligand binding assay; format: cell-based
[3] = Selectivity ratio of Ki for N-terminal GST-tagged full length human recombinant PDE9A2 expressed in baculovirus-infected Sf9 cells to Ki for human PDE10A2 transfected in human AD293 cells cytosolic fraction
[4] = Oral bioavailability in Rhesus monkey at 5 mg/kg by LC-MS/MS analysis; format: ADME, organism-based, Macaca mulatta; conditions: in vivo
Method in brief: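 Oral gavage, 5 mL/kg. Rats (n = 3 male Wistar–Hannover) received 10 mg/kg in acidified 10% Tween 80, pH 2, sampled 0.25–24 h. Rhesus (2 female, 1 male) received 5 mg/kg in 0.5% methylcellulose with 1 mol equiv HCl. Plasma quantified by LC-MS/MS. F was taken from dose-adjusted PO/IV AUC0-inf ratios versus the 2 mg/kg (rat) or 0.5 mg/kg (rhesus) IV legs; values are means of n = 3.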

[5] = target: T1, cAMP and cAMP-inhibited cGMP 3',5'-cyclic phosphodiesterase 10A (Homo sapiens, UniProt Q9Y233); assay: Reversible binding affinity to human full length His-tagged PDE10A2 assessed as half-life on the enzyme measured at 25 degC by surface plasmon resonance analysis
[6] = Protein binding in rat plasma assessed as unbound fraction; format: ADME, cell-free
[7] = Protein binding in rat plasma; format: ADME, cell-free
[8] = target: T1, cAMP and cAMP-inhibited cGMP 3',5'-cyclic phosphodiesterase 10A; assay: Binding affinity to human full length His-tagged PDE10A2 assessed as on-rate constant by surface plasmon resonance analysis
[9] = target: Voltage-dependent L-type calcium channel subunit alpha-1C (Homo sapiens, UniProt Q13936); assay: Inhibition of Cav1.2 (unknown origin)
[10] = Plasma concentration in MK-801-induced psychosis rat model at 0.5 mg/kg, po administered 1 hr prior to MK-801 administration and measured after 90 mins; format: ADME, organism-based; conditions: time 150 min
Method in brief: (§1)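 Rats dosed orally, then MK-801 1 h later; locomotor activity recorded over 90 min. Plasma drawn 2.5 h post dose at end of the study and assayed for compound. n = 8/group, reported as mean (SEM).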

[11] = Protein binding in human plasma assessed as unbound fraction; format: ADME, cell-free
[12] = In vivo receptor occupancy at PDE10A receptor in MK-801-induced psychosis rat model striatum at 0.25 mg/kg, po administered 1 hr prior to MK-801 administration and measured after 90 mins; format: functional; conditions: time 2.5 hrs
Method in brief: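 Rats in the MK-801 locomotor study were dosed orally at 0.25, 0.50 or 0.75 mg/kg. Plasma was taken 2.5 h post dose and drug levels measured. Striatal PDE10A occupancy was derived from plasma concentration using the [3H]MK-8193 ex vivo occupancy relation. n = 8/group; mean (SEM).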

[13] = Selectivity ratio of Ki for N-terminal His-GST-tagged human recombinant PDE3A(669 to 1141 residues) expressed in baculovirus-infected Sf9 cells to Ki for human PDE10A2 transfected in human AD293 cells cytosolic fraction
[14] = Toxicity in CHO cells assessed as chromosomal aberration; format: cell-based, Cricetulus griseus; conditions: chinese hamster
Rattus norvegicus [15] = assay: Cognitive-enhancing activity in rat assessed as improvement in novel object recognition at 0.16 to 0.25 mg/kg, po measured after 1 hr by novel object recognition test; format: functional, organism-based; conditions: dose 0.16-0.25 mg/kg
Method in brief: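 Novel object recognition in rats: oral dosing, then discrimination of a novel object from one seen 48 h earlier. Doses 0.08–0.25 mg/kg; donepezil 0.56 mg/kg as positive control. Groups compared with vehicle (p < 0.05). Plasma for exposure taken 1 h post dose, n = 4/group.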

[16] = Protein binding in human plasma; format: ADME, cell-free
Rattus norvegicus [17] = assay: Anti-psychotic activity in rat assessed as inhibition of MK-801-induced hyperlocomotion administered orally 1 hr prior to MK-801 administration and measured for 90 mins; format: functional, organism-based; conditions: dose 0.25-0.75 mg/kg, route po, time 150.0 min
Method in brief: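 Rats given compound orally at 0.25–0.75 mg/kg 1 h before the NMDA antagonist MK-801. Total distance travelled was recorded over 90 min and compared with vehicle + MK-801 groups (p < 0.05). n = 8/group; mean ± SEM.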

[18] = target: Sodium channel protein type 5 subunit alpha (Homo sapiens, UniProt Q14524); assay: Inhibition of Nav1.5 (unknown origin)
[19] = target: T2, Nuclear receptor subfamily 1 group I member 2 (Homo sapiens, UniProt O75469); assay: Activation of PXR (unknown origin) assessed as CYP3A4 induction; format: ADME
T2 sequence (O75469 whole entry): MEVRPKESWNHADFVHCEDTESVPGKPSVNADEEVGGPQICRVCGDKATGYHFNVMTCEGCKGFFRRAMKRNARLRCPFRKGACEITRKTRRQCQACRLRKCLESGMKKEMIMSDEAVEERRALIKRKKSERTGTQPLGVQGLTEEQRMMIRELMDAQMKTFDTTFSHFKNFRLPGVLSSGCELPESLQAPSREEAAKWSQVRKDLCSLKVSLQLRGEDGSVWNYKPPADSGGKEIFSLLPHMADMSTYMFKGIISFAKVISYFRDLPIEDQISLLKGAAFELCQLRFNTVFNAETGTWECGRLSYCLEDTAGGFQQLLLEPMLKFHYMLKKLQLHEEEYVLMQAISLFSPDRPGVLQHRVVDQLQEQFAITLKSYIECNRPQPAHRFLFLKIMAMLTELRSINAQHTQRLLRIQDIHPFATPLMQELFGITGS

[20] = Plasma concentration in MK-801-induced psychosis rat model at 0.75 mg/kg, po administered 1 hr prior to MK-801 administration and measured after 90 mins; format: ADME, organism-based; conditions: time 150 min; method in brief: as §1
[21] = Selectivity ratio of Ki for N-terminal GST-tagged human recombinant PDE5A1 (1 to 875 residues) expressed in baculovirus-infected Sf9 cells to Ki for human PDE10A2 transfected in human AD293 cells cytosolic fraction
P-gp (ABCB1) = P-gp (ABCB1) (Homo sapiens, UniProt P08183); assay: Substrate activity at human P-gp assessed as efflux ratio; format: ADME; conditions: not told
[22] = Selectivity ratio of Ki for N-terminal GST-tagged human recombinant PDE1A expressed in baculovirus-infected Sf9 cells to Ki for human PDE10A2 transfected in human AD293 cells cytosolic fraction
[23] = Plasma concentration in rat at 0.25 mg/kg, po measured after 1 hr; format: ADME, organism-based
Method in brief: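 Rat novel object recognition (episodic memory) study, orally dosed. Plasma drawn 1 h post dose at end of the experiment for compound level. n = 4/group, reported as mean (SEM).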

T1 sequence (Q9Y233 whole entry): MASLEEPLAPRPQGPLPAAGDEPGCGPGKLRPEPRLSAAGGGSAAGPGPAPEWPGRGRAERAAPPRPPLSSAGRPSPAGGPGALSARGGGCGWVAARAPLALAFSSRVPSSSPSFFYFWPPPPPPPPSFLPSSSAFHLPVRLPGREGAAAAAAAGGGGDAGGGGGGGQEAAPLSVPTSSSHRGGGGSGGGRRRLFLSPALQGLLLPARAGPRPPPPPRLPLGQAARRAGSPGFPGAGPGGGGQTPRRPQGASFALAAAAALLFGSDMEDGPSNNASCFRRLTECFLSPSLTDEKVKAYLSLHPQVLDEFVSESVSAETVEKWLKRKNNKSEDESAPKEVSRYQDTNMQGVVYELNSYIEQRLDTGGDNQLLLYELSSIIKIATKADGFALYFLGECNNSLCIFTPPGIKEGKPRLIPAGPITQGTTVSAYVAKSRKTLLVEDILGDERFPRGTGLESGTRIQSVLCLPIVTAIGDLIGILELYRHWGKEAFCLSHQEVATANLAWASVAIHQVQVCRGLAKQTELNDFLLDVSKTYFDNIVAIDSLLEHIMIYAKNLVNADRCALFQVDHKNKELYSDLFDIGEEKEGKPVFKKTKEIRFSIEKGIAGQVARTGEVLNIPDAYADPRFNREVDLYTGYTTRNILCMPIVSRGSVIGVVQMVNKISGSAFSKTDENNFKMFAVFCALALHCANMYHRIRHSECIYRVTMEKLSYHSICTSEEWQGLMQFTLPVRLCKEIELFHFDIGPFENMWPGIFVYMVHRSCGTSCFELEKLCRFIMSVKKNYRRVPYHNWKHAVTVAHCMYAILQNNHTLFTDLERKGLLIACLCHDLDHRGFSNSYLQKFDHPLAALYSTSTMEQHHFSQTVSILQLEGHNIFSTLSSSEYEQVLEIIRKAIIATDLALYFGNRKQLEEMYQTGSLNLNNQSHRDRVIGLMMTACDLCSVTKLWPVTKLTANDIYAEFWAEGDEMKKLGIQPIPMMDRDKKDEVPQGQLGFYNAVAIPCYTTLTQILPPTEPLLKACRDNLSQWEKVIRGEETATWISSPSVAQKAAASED
Sequence of Sodium channel protein type 5 subunit alpha (Q14524 whole entry): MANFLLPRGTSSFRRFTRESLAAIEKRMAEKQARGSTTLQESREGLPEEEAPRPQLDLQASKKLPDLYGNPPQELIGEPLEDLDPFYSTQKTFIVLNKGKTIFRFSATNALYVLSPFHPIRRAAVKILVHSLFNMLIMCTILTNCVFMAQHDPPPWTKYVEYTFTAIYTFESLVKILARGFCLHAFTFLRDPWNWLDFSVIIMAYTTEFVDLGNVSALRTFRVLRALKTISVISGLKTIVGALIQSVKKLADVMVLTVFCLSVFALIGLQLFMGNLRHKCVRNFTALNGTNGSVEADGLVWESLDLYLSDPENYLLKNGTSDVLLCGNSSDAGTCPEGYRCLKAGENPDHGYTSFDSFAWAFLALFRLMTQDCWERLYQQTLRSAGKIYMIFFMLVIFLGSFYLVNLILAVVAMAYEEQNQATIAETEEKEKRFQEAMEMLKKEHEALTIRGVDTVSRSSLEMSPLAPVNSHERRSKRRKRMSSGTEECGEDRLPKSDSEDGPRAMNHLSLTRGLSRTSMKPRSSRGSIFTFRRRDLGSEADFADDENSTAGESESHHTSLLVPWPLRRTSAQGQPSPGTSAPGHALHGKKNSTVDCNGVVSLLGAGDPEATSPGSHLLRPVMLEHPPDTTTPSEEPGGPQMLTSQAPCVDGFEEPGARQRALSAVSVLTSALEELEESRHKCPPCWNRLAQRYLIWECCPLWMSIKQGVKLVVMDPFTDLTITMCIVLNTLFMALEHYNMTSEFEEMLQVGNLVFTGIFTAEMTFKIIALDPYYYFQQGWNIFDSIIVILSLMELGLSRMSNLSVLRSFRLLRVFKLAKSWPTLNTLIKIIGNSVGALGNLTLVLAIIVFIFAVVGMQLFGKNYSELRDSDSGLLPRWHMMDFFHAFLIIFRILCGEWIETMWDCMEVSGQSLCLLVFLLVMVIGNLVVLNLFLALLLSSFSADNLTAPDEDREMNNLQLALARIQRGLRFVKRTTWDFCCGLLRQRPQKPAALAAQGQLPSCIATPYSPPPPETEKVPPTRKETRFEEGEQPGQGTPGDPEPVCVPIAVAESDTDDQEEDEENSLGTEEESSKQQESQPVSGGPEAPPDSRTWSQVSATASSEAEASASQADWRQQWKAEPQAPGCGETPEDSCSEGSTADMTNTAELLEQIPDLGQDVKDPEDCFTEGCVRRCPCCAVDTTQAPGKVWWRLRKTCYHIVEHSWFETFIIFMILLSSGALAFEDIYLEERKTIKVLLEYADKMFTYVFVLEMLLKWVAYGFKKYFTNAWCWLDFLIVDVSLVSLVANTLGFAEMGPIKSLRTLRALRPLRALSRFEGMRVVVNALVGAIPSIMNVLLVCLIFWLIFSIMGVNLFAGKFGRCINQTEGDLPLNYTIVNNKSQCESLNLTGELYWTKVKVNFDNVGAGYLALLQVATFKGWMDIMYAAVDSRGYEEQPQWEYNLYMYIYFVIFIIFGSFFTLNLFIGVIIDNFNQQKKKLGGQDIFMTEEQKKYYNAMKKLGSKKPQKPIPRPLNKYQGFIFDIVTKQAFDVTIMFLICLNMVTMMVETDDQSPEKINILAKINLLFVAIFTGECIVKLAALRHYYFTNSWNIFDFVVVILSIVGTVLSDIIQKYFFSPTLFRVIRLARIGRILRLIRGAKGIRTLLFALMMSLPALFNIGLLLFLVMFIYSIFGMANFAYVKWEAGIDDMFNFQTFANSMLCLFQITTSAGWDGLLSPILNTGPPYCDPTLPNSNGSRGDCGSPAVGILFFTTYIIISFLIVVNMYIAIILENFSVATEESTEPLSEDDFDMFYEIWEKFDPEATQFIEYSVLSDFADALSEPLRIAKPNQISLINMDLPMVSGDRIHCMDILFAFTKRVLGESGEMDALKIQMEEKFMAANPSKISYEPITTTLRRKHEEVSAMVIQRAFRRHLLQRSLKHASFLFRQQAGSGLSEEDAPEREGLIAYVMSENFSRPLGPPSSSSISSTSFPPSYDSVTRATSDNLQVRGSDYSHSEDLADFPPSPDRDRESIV
Sequence of P-gp (ABCB1) (P08183 whole entry): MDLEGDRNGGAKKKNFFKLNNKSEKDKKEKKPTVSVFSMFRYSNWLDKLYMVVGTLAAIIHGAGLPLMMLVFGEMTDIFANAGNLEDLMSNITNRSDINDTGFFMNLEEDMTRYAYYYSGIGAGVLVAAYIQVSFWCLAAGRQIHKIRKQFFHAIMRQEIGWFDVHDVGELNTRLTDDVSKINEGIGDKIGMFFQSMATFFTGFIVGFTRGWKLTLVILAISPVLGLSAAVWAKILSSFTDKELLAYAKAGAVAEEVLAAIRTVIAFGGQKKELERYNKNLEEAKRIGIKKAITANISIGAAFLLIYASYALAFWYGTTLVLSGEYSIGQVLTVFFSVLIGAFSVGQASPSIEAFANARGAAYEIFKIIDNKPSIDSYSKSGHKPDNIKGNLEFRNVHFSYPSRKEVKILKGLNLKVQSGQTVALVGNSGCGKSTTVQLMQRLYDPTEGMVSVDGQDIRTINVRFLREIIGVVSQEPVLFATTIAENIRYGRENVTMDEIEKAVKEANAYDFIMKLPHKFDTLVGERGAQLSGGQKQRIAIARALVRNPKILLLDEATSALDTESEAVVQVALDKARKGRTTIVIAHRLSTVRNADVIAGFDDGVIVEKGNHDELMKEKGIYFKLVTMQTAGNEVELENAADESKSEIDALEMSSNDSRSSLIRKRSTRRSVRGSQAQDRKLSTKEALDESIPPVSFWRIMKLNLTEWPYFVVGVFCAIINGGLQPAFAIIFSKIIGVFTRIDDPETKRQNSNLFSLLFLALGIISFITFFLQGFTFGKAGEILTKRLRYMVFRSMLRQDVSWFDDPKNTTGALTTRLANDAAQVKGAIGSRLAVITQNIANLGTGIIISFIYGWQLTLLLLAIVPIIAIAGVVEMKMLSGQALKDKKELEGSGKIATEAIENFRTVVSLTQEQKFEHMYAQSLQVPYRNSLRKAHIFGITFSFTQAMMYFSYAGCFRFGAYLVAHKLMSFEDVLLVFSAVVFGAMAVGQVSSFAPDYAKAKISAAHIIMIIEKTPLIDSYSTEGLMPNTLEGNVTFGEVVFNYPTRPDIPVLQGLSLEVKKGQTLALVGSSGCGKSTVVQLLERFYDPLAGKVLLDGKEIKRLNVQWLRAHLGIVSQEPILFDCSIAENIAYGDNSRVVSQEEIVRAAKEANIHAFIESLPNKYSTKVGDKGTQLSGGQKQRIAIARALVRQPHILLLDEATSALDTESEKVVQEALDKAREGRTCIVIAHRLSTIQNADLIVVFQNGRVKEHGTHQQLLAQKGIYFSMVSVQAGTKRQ
Sequence of Somatostatin receptor type 2 (P30874 whole entry): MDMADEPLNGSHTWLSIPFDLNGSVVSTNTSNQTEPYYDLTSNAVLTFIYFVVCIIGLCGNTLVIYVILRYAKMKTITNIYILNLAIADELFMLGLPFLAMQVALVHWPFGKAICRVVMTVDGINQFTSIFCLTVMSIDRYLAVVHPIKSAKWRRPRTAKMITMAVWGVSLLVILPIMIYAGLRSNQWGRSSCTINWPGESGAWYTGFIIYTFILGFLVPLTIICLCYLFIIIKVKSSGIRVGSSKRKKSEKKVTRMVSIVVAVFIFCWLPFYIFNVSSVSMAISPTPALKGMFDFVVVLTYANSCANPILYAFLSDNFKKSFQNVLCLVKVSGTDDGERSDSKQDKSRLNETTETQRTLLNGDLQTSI

Cc1ccc([C@H]2C[C@@H]2COc2cc(NCc3nnc(C)s3)nc(C)n2)nc1 [MK-8189]
Ratio Ki [1]: > 500000 | IC50 [2]: 2.8 µM | Ratio Ki [3]: > 500000 | F [4]: 41% | T1/2 [5]: 6.7 min | Fu [6]: 8.2% | PPB [7]: 91.8% | K [8]: 8 10^7/M/s | IC50 [9]: > 30 µM | concentration at 2.5 h [10]: 36 nM | Fu [11]: 4% | Occ [12]: 25% | Ratio Ki [13]: > 500000 | Activity [14]: Non-Toxic | Activity (Rattus norvegicus [15]): Active | PPB [16]: 96% | Activity (Rattus norvegicus [17]): Dose-Dependent Effect | IC50 [18]: > 30 µM | EC50 [19]: > 30 µM | concentration at 2.5 h [20]: 50 nM | Ratio Ki [21]: > 500000 | efflux ratio (P-gp (ABCB1)): < 2 | Ratio Ki [22]: > 500000 | concentration at 1 h [23]: 29 nM
